Rows were chosen to be rich in hits. Some 3.5% of all compounds tested hit in one or more screens of this group.
MrgX1 antagonist: antagonists of human MrgX1 receptor; AID 588676; 310,000 compounds, 1.3% hits; MRGX1-HEK293 calcium flux, Fluo-4, BAM8-22 antagonism; hits give low values; Q96LB2; B-score at 10 µM;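 active means calcium-response B-score plate-corrected more than 3 library SD below zero, starting fluorescence within 5 deviations, no agonist response on first addition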;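 further: peak minus trough fluorescence over baseline after final BAM8-22 challenge near maximal dose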
Target sequence (Q96LB2 whole entry, looked up): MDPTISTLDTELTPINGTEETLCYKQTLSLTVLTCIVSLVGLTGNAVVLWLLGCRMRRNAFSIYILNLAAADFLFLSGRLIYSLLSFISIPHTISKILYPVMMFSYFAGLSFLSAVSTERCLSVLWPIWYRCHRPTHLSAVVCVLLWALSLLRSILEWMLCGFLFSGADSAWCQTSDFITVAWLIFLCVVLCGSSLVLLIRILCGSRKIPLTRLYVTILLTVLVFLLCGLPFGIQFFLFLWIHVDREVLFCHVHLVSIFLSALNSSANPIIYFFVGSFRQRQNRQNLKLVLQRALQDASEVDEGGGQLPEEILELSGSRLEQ
RGS4 inh: human RGS4 inhibition. P49798. HEK293 M3R/RGS4 inducible, Fluo-4 calcium flux; hits give high values; triggered by carbachol at its EC20. B-score at 10 µM. 310,000 compounds, 0.45% hits;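 active means B-score, a plate-corrected calcium signal, over three deviations above library mean, with baseline fluorescence within five deviations of library mean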;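 further: RGS4 expression induced by doxycycline in cells with stable M3 receptor; B-score is computed from the integrated fluorescence ratio over baseline after carbachol; higher B-score means a larger calcium signal and so more RGS4 inhibition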
Target sequence (P49798 whole entry, looked up): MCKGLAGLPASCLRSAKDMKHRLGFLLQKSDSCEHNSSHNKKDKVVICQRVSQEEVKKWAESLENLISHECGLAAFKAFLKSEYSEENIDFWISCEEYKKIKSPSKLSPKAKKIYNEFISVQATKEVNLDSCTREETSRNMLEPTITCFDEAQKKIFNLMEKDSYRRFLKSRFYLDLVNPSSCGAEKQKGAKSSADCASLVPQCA
RGS4 act: potentiators or activators of RGS4. B-score at 10 µM. 310,000 compounds, 0.92% hits. HEK293 M3R/inducible RGS4, carbachol calcium flux Fluo4; hits give low values;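 active means B-score of the integrated calcium signal more than 4 SD below the library mean, with starting fluorescence not abnormally high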;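 further: negative B-score means reduced calcium response which marks RGS4 activation or potentiation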
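Assay system: Inducible-RGS4 HEK293 cells carrying M3 receptor | Schedule: Compound preincubation 20 min at room temperature before agonist | Signal: Kinetic calcium fluorescence imaging with Fluo4-AM dye, 2 µM | Read-out basis: B score from integrated fluorescence ratio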
MrgX1 agonist: activates human MrgX1 receptor signaling | Q96LB2 | MrgX1-HEK293 cells, Fluo-4 calcium fluorescence, agonist mode; hits give high values | B-score at 10 µM | 310,000 compounds, 0.44% hits;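 active means calcium response B-score plate-corrected fluorescence ratio at least 3 library SD, with starting fluorescence B-score inside 5 SD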
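Assay system: stable human MrgX1 HEK293 cell line. Quantity: 15,000 cells per well. Schedule: cells plated overnight, dye loaded 0.5 h 37 °C, 0.5 h room temperature. Detection: Fluo-4 NW calcium-flux fluorescence, kinetic read. Read-out basis: peak-minus-minimum fluorescence over baseline, converted to B scores. Control set: positive and negative control wells on each plate.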
MrgX1 PAM: allosterically activates human MrgX1 receptor signaling. MrgX1-HEK293, Fluo-4 calcium flux, FDSS; hits give high values. B-score at 10 µM. 310,000 compounds, 0.63% hits. AID 588675;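 active means plate-corrected calcium response at least 3 library SD above typical, normal starting fluorescence, not activating the receptor alone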;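 further: compound read alongside a low EC10 to EC30 dose of BAM8-22 agonist; peak minus trough fluorescence over baseline measured at the second addition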
MrgX1 ant reconf: confirmation of human MrgX1 receptor antagonists. shares compounds with MrgX1 antagonist. MrgX1-HEK293, BAM8-22 calcium flux, Fluo-4; hits give low values. remaining BAM8-22 calcium response % of control (hits give low values), % at 10 µM. 2,300 compounds, 19% hits;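 active means remaining agonist calcium response no higher than 100% minus 3 SD of agonist-only control wells, with starting fluorescence near control levels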;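 further: agonist BAM8-22 given at a near maximal EC90 to ECmax level; peak minus minimum fluorescence divided by baseline after agonist addition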
HEK293 Ca flux: activity in parental HEK293 cells lacking MrgX1. AID 624111. fluorescence ratio F(max-min)/F0 at 10 µM. shares compounds with MrgX1 antagonist. Fluo-4 calcium fluorescence, FDSS. 4,000 compounds, 2% hits;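 active means duplicate-averaged calcium fluorescence ratio at least three times the standard deviation of buffer wells, a nonspecific response in parental cells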
HEK293 Ca counter: counter-screen for MrgX1 allosteric activators: effect in parental HEK293 cells; shares compounds with MrgX1 antagonist; parental HEK293 calcium flux, Fluo-4 fluorescence ratio; hits give high values; fluorescence ratio F(max-min)/F0 at 10 µM; 4,000 compounds, 0.4% hits; AID 624114;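 active means calcium fluorescence ratio, averaged over duplicates, at least 3 SD of the buffer-well ratio, meaning a nonspecific response in receptor-free cells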;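 further: untransfected parental HEK293 lacking MrgX1 used as counterscreen for MrgX1 allosteric activators; fluorescence change taken during the second addition on a kinetic imager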
HEK293 Ca cntr2: counter-screen for MrgX1 activators: effect in parental HEK293 cells | shares compounds with MrgX1 antagonist | Fluo-4 calcium fluorescence (FDSS); hits give high values | fluorescence ratio F(max-min)/F0 at 10 µM | 4,000 compounds, 8.7% hits;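 active means calcium fluorescence ratio at least three times the spread of buffer wells, meaning a non-specific response in parental cells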
Active calls of the source: *; i = inactive; / = no result shown.

SMILES	MrgX1 antagonist	RGS4 inh	RGS4 act	MrgX1 agonist	MrgX1 PAM	MrgX1 ant reconf	HEK293 Ca flux	HEK293 Ca counter	HEK293 Ca cntr2
COc1ccc(CN2CCC(N3CC(C)OC(C)C3)CC2)c(OC)c1 (stereo not drawn)	-4.8*	i	i	i	i	i	i	i	i
Cc1cc(=O)oc2c(C)c(OC(C)C(=O)NC(Cc3c[nH]c4ccc(O)cc34)C(=O)O)ccc12 (stereo not drawn)	-5.5*	i	i	i	i	i	i	i	i
COC(=O)CSc1nc(C)cc(C(F)(F)F)c1C#N	i	i	i	i	i	/	/	/	/
O=C(Nc1cccc(F)c1)c1ccc(Cn2cc([N+](=O)[O-])cn2)o1	i	i	i	i	i	/	/	/	/
CCOC(=O)C1=C(O)/C(=C\c2sccc2C)N=C1C	-5.2*	i	i	i	i	i	i	i	i
CC1(C(=O)NCCN2CCOCC2)C=CC2(CCCCC2)N1C(=O)c1ccccc1 (stereo not drawn)	-6.8*	i	i	i	i	83%*	i	i	i
COc1ccc(CC(C)N2CCN(Cc3ccccc3)CC2)c(OC)c1 (stereo not drawn)	-4.5*	i	i	i	i	i	i	i	i
CCOC(=O)C(=Cc1ccc(Br)cc1)C(=O)OCC	i	i	i	i	i	/	/	/	/
CCOC(=O)c1ccccc1NC(=O)COC(=O)C1CCN(S(=O)(=O)c2ccccc2C(=O)OC)CC1	-11*	i	i	i	i	i	i	i	i
COc1ccc(C(=O)N(C)Cc2ccccn2)cc1OC1CCN(C(C)C)CC1	-5.2*	i	i	i	i	i	i	i	i
CCN(CC)S(=O)(=O)c1cccc(NC(=O)Nc2cccc(C(F)(F)F)c2)c1	-5.2*	i	i	i	i	53%*	i	i	i
NS(=O)(=O)c1ccc(-n2nncc2C23CC4CC(CC(C4)C2)C3)cc1	-7.3*	i	i	i	i	i	i	i	i
O=C(NCc1nnc(SCC(=O)N2CCN(c3ccccc3)CC2)o1)c1c(F)cccc1F	-5.7*	i	i	i	i	i	i	i	i
CC(=O)N1CCc2cc(S(=O)(=O)CCC(=O)Nc3cc(C)cc(C)c3)ccc21	i	i	i	i	i	/	/	/	/
CCC(=O)Nc1ccc(Br)cn1	-5.4*	i	i	i	i	i	i	i	i
COc1ccccc1NS(=O)(=O)c1cc(C(=O)NCc2ccncc2)ccc1C	i	i	i	i	i	/	/	/	/
COc1cccc(NS(=O)(=O)c2c(C)cc(C)cc2C)c1	-5.2*	i	i	i	i	i	i	i	i
COC(=O)c1cccc(NC(=O)c2ccc3c(c2)C(=O)N(C(C)(C)C)C3=O)c1	-4.7*	i	i	i	i	i	i	i	i
CN(C)Cc1c(C(=O)N/N=C/CCc2ccccc2)nnn1-c1nonc1N	i	i	i	i	i	/	/	/	/
Cc1ccc(Cl)cc1NC(=O)c1cccc(OC(F)F)c1	-4.7*	i	i	i	i	i	i	i	i
COc1ccc(-c2cc(C(=O)N3CCN(C(c4ccccc4)c4ccccc4)CC3)no2)cc1OC	-5.3*	i	i	i	i	i	i	i	i
CCc1noc(C)c1C(=O)N1CCCC1	-4.7*	i	i	i	i	78%*	i	i	i
CCOC(=O)c1ccc2c(c1)nc(COc1ccc3ccccc3c1)n2CC	-5.2*	i	-7.3*	i	i	i	i	i	i
COc1cccc(N/C(SCc2ccccc2C)=C(/C#N)C(=O)NCc2cccs2)c1	i	i	i	i	i	/	/	/	/
O=C(O)c1ccc(NC2=C(Cl)C(=O)c3ccccc3C2=O)cc1	-18*	i	-7.3*	i	i	14%*	i	i	i
SMILES	MrgX1 antagonist	RGS4 inh	RGS4 act	MrgX1 agonist	MrgX1 PAM	MrgX1 ant reconf	HEK293 Ca flux	HEK293 Ca counter	HEK293 Ca cntr2
COc1ccc(C2(C)NC(=O)N(CC(=O)Nc3ccc(Br)cc3F)C2=O)cc1OC (stereo not drawn)	i	i	i	i	i	/	/	/	/
O=C(Cn1nnc(-c2ccccc2F)n1)NCc1ccco1	i	i	i	i	i	/	/	/	/
Cc1ccc(/C=N/NC(=O)c2ccc3ccccc3c2)s1	i	i	i	i	i	/	/	/	/
Cc1ccc(NC(=O)COc2ccc(Br)cc2C)cc1	i	i	i	i	i	/	/	/	/
S=C(NCCNC(=S)Nc1ccccc1Cl)Nc1ccccc1Cl	-4.7*	i	i	i	i	85%*	i	i	i
Cc1nc(Nc2ccc(Cl)cc2Cl)sc1C(=O)Nc1ccccc1	i	i	i	i	i	/	/	/	/
O=C(Nc1cccnc1)c1cc(-c2ccc(Br)cc2)on1	-8.7*	i	i	i	i	i	i	i	i
CCOc1ccccc1N(CC(=O)OC)S(C)(=O)=O	-6.2*	i	i	i	i	i	i	i	i
O=C(N/N=C/c1ccc(Cl)cc1)c1cc(-c2cccnc2)nc2ccccc12	i	i	i	i	i	/	/	/	/
O=C(Cn1ccc2cc(S(=O)(=O)N3CCCC3)ccc21)NCc1ccco1	-4.6*	i	i	i	i	i	i	i	i
O=C1N/C(=N/O)S/C1=C/c1cccnc1	i	i	i	i	i	/	/	/	/
O=C1C=C(c2ccccc2)CC(c2ccc(F)cc2)C1 (stereo not drawn)	i	i	i	i	i	/	/	/	/

Screens (PubChem BioAssay)
